Laboratory results published in ChEMBL document CHEMBL4602650, “Quinolone-N-acylhydrazone hybrids as potent Zika and Chikungunya virus inhibitors” (Bioorg Med Chem Lett, 2020).
Activity calls are given as the source filed them. The calls are words filed in the database; no cut-off is given here.

How the values were obtained:
[1] = Selectivity index, ratio of CC50 for African monkey Vero cells to EC50 for Zika virus infected in African green monkey Vero cells; assay type: toxicity; conditions: read-out: Ratio CC50/EC50
How it was run: (§1)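 SI = CC50 in Vero cells divided by EC50 against the matching virus in Vero cells. Both values come from three independent experiments.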

[2] = Ratio of RibavarinCC50 to compound CC50 for African green monkey Vero cells assessed as reduction in cell viability by MTT assay; assay type: cell-based; conditions: chlorocebus sabaeus
[3] = Cytotoxicity against African green monkey Vero cells assessed as reduction in cell viability by MTT assay; assay type: cell-based; conditions: chlorocebus sabaeus
How it was run: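 Vero cell viability tested over 100–2000 µM. CC50 is the concentration reducing viability by 50% versus untreated controls. Mean ± SD of 3 independent experiments.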

[4] = Selectivity index, ratio of CC50 for African monkey Vero cells to EC50 for Chikungunya virus infected in African green monkey Vero cells; assay type: toxicity; conditions: read-out: Ratio CC50/EC50; how it was run: as §1
Chikungunya virus [5] = assay: Antiviral activity against Chikungunya virus infected in African green monkey Vero cells assessed as reduction in viral replication treated with compound at 1 hr post-viral infection; assay type: functional, organism-based
How it was run: (§2)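 Vero cells infected at MOI 0.1 and given 1 h for viral adsorption, then treated with increasing compound concentrations. EC50 is the concentration reducing viral replication by 50% versus infected controls. Mean ± SD of three independent experiments.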

Zika virus [6] = assay: Antiviral activity against Zika virus infected in African green monkey Vero cells assessed as reduction in viral replication treated with compound at 1 hr post-viral infection; assay type: functional, organism-based; how it was run: as §2
Zika virus [7] = assay: Antiviral activity against Zika virus infected in African green monkey Vero cells assessed as reduction in viral replication at 10 uM treated with compound at 12 hrs post infection by plaque formation assay; assay type: functional, organism-based
Zika virus [8] = assay: Antiviral activity against Zika virus infected in African green monkey Vero cells assessed as reduction in viral RNA production; assay type: functional, organism-based
Zika virus [9] = assay: Antiviral activity against Zika virus infected in African green monkey Vero cells assessed as reduction in viral replication at 10 uM treated with compound up to 6 hrs post infection by plaque formation assay; assay type: functional, organism-based
Chikungunya virus [10] = assay: Antiviral activity against Chikungunya virus infected in African green monkey Vero cells assessed as reduction in viral replication at 10 uM treated with compound up to 12 hrs post infection by plaque formation assay; assay type: functional, organism-based
Zika virus [11] = assay: Antiviral activity against Zika virus infected in African green monkey Vero cells assessed as reduction in viral replication at 10 uM treated with compound at 6 hrs post infection by plaque formation assay; assay type: functional, organism-based
Chikungunya virus [12] = assay: Antiviral activity against Chikungunya virus infected in African green monkey Vero cells assessed as reduction in viral RNA production; assay type: functional, organism-based
Chikungunya virus [13] = assay: Antiviral activity against Chikungunya virus infected in African green monkey Vero cells assessed as reduction in viral replication at 10 uM treated with compound at 16 hrs post infection by plaque formation assay; assay type: functional, organism-based

Row | SMILES | selectivity ratio [1] | selectivity ratio [2] | CC50 [3] [µM] | selectivity ratio [4] | EC50 (Chikungunya virus [5]) [µM] | EC50 (Zika virus [6]) [µM] | Activity (Zika virus [7]) | Activity (Zika virus [8]) | Activity (Zika virus [9]) | Activity (Chikungunya virus [10]) | Activity (Zika virus [11]) | Activity (Chikungunya virus [12]) | Activity (Chikungunya virus [13])
1 | O=C(N/N=C/c1ccccc1O)c1c[nH]c2ccccc2c1=O | 661 | ≥ 2 | 502 | 176 | 2.85 | 0.76 | – | – | – | – | – | – | –
2 | O=C(N/N=C/c1ccccc1O)c1c[nH]c2ccc(Cl)cc2c1=O | 1410 | ≥ 2 | 1110 | 402 | 2.77 | 0.79 | Active | Dose-dependent effect | Active | – | – | – | –
3 | O=C(N/N=C/c1ccccc1O)c1c[nH]c2ccc(Br)cc2c1=O | 548 | ≥ 2 | 443 | 164 | 2.7 | 0.81 | – | – | – | – | – | – | –
4 | NC(=O)c1ncn([C@@H]2O[C@H](CO)[C@@H](O)[C@H]2O)n1 [RIBAVIRIN] | 75.2 | – | 297 | 122 | 2.42 | 3.95 | – | – | – | inactive | inactive | – | –
5 | O=C(N/N=C/c1ccccc1O)c1c[nH]c2ccc(F)cc2c1=O | 893 | ≥ 2 | 669 | 632 | 1.06 | 0.75 | – | – | – | Active | – | Dose-dependent effect | inactive
